Laboratory results taken from ChEMBL document CHEMBL1770134, “Synthesis and in vitro activity of novel 1,2,4-triazolo[4,3-a]pyrimidine oxazolidinone antibacterial agents” (Bioorg Med Chem Lett, 2011).
≈ marks a conversion by molar mass, not a printed value.

Assays:
[1] = test system: Staphylococcus epidermidis; assay: Antibacterial activity Staphylococcus epidermidis ATCC 12228; assay type: functional
Escherichia coli = assay: Antibacterial activity against Escherichia coli ATCC 25922; assay type: functional
Enterococcus faecalis [2] = assay: Antibacterial activity against Enterococcus faecalis ATCC 29212; assay type: functional
Staphylococcus aureus [3] = assay: Antibacterial activity against methicillin-resistant Staphylococcus aureus ATCC 43300; assay type: functional
Summary of the method: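 MIC determined following CLSI guideline M07-A8 (2009) for dilution susceptibility testing of aerobically growing bacteria.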

Staphylococcus aureus [4] = assay: Antibacterial activity against Staphylococcus aureus ATCC 25923; assay type: functional
Enterococcus faecalis [5] = assay: Ratio of MIC for Linezolid to compound for Enterococcus faecalis ATCC 29212; assay type: functional
Staphylococcus aureus [6] = assay: Ratio of MIC for Linezolid to compound for Staphylococcus aureus ATCC 25923; assay type: functional
[7] = test system: Staphylococcus epidermidis; assay: Ratio of MIC for Linezolid to compound for Staphylococcus epidermidis ATCC 12228; assay type: functional
CYP1A2 = target: T1, CYP1A2 (Homo sapiens, UniProt P05177); assay: Inhibition of CYP1A2 at 10 uM; assay type: ADME
T1 sequence (P05177 whole entry): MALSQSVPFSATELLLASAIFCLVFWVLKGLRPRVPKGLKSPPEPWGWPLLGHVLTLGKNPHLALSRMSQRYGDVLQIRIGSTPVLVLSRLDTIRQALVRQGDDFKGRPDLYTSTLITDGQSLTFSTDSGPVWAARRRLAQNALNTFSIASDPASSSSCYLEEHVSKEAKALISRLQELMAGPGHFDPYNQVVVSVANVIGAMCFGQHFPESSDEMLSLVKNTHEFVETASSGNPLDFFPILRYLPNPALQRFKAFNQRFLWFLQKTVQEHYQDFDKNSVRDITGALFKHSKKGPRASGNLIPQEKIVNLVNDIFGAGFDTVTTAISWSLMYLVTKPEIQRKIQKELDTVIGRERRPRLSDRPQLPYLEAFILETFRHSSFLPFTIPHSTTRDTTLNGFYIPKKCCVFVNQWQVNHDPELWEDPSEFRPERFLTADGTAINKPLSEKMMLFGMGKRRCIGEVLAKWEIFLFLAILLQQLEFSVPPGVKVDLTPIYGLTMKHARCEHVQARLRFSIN
Summary of the method: (§1)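 Recombinant CYP isoforms each incubated with its own fluorogenic substrate, which is turned into a fluorescent product; fluorescence read on a plate reader. Inhibition taken as concentration-dependent reduction of that fluorescence, with standard inhibitors, buffers and stop reagents from a commercial kit.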

CYP2C9 = CYP2C9 (Homo sapiens, UniProt P11712); assay: Inhibition of CYP2C9 at 10 uM; assay type: ADME; summary of the method: as §1
Chain of CYP2C9 (P11712 whole entry): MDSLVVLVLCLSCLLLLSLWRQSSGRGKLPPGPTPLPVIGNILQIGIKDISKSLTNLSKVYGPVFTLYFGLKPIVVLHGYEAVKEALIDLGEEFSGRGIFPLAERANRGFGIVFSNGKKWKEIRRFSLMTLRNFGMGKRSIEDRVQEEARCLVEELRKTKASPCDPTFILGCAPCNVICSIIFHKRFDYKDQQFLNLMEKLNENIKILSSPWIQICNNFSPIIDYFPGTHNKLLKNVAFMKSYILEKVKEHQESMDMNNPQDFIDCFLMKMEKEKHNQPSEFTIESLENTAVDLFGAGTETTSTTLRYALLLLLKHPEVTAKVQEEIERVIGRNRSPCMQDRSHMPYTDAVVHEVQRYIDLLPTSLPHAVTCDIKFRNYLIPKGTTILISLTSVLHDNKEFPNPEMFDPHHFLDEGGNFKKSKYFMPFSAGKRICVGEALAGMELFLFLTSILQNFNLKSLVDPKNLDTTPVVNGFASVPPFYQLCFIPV

CYP2C19 = CYP2C19 (Homo sapiens, UniProt P33261); assay: Inhibition of CYP2C19 at 10 uM; assay type: ADME; summary of the method: as §1
Chain of CYP2C19 (P33261 whole entry): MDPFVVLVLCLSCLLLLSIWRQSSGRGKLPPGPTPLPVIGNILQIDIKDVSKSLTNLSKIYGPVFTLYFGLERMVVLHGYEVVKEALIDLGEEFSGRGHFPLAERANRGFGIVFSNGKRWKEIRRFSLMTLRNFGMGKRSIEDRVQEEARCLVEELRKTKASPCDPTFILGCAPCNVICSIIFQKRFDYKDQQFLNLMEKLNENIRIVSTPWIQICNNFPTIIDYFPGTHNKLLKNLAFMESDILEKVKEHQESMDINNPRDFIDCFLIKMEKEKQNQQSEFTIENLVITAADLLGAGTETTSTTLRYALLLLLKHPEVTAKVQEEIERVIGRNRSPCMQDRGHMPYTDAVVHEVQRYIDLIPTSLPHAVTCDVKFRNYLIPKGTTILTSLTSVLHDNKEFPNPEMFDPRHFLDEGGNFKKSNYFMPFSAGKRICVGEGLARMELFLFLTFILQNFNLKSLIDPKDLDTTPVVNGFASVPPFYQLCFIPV

CYP2D6 = CYP2D6 (Homo sapiens, UniProt P10635); assay: Inhibition of CYP2D6 at 10 uM; assay type: ADME; summary of the method: as §1
Chain of CYP2D6 (P10635 whole entry): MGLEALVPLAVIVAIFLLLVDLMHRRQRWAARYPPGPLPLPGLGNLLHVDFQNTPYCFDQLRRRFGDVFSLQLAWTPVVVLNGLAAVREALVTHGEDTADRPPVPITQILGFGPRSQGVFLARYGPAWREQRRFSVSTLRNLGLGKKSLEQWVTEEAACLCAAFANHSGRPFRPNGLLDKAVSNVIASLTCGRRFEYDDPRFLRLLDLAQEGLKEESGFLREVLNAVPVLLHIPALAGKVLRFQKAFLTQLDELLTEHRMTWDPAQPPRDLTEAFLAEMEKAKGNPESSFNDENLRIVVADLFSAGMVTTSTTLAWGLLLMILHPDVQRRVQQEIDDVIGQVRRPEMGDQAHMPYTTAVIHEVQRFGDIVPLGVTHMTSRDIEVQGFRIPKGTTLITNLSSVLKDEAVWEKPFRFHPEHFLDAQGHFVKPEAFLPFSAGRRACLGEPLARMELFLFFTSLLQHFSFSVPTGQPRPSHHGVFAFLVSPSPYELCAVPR

CYP3A4 = CYP3A4 (Homo sapiens, UniProt P08684); assay: Inhibition of CYP3A4 at 10 uM; assay type: ADME; summary of the method: as §1
Chain of CYP3A4 (P08684 whole entry): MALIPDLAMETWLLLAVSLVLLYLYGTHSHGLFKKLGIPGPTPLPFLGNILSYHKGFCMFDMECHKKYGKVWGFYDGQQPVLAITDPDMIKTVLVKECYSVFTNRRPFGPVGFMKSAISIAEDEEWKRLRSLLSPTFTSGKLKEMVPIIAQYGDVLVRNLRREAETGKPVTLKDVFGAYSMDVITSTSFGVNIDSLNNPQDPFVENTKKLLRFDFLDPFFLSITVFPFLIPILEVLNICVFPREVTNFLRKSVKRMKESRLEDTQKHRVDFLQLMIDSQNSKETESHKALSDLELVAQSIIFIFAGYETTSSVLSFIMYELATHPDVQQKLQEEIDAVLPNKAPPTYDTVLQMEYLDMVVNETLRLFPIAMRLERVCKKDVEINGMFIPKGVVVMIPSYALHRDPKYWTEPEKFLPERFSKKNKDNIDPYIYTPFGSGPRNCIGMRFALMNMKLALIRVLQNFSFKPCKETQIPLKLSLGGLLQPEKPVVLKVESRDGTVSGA

Liver = assay: Metabolic stability in human liver microsomes assessed per gram of liver; assay type: ADME, Microsome

In the case of `CC(=O)NC[C@H]1CN(c2ccc(-c3nnc4ncccn34)cc2)C(=O)O1`, the MIC [1] is reported as 8 µg/mL (≈ 22.7 µM), the MIC (Escherichia coli) is reported as over 16 µg/mL and the MIC (Enterococcus faecalis [2]) is reported as 16 µg/mL (≈ 45.4 µM). The MIC (Staphylococcus aureus [3]) was 16 µg/mL (≈ 45.4 µM) and the MIC (Staphylococcus aureus [4]) was 16 µg/mL (≈ 45.4 µM).

`CCC(=O)NC[C@H]1CN(c2ccc(-c3nnc4ncccn34)cc2)C(=O)O1` showed an MIC [1] of 16 µg/mL (≈ 43.7 µM), an MIC (Escherichia coli) of over 16 µg/mL and an MIC (Enterococcus faecalis [2]) of 16 µg/mL (≈ 43.7 µM). It also gave an MIC (Staphylococcus aureus [3]) of 16 µg/mL (≈ 43.7 µM) and an MIC (Staphylococcus aureus [4]) of 16 µg/mL (≈ 43.7 µM).

In the case of `CCCC(=O)NC[C@H]1CN(c2ccc(-c3nnc4ncccn34)cc2)C(=O)O1`, the MIC [1] is reported as 16 µg/mL (≈ 42.1 µM), the MIC (Escherichia coli) is reported as over 16 µg/mL and the MIC (Enterococcus faecalis [2]) is reported as over 16 µg/mL. For the same molecule, the MIC (Staphylococcus aureus [3]) was 16 µg/mL (≈ 42.1 µM) and the MIC (Staphylococcus aureus [4]) was over 16 µg/mL.

Molecule `CCCCC(=O)NC[C@H]1CN(c2ccc(-c3nnc4ncccn34)cc2)C(=O)O1` has an MIC [1] of 16 µg/mL (≈ 40.6 µM), an MIC (Escherichia coli) of over 16 µg/mL and an MIC (Enterococcus faecalis [2]) of over 16 µg/mL. For the same molecule, the MIC (Staphylococcus aureus [3]) was 16 µg/mL (≈ 40.6 µM) and the MIC (Staphylococcus aureus [4]) was over 16 µg/mL.

In the case of `CC(C)CC(=O)NC[C@H]1CN(c2ccc(-c3nnc4ncccn34)cc2)C(=O)O1`, the MIC [1] is reported as 16 µg/mL (≈ 40.6 µM), the MIC (Escherichia coli) is reported as over 16 µg/mL and the MIC (Enterococcus faecalis [2]) is reported as over 16 µg/mL. For the same molecule, the MIC (Staphylococcus aureus [3]) was 16 µg/mL (≈ 40.6 µM) and the MIC (Staphylococcus aureus [4]) was over 16 µg/mL.

`CC(C)C(=O)NC[C@H]1CN(c2ccc(-c3nnc4ncccn34)cc2)C(=O)O1` was tested, and the MIC [1] was over 16 µg/mL, the MIC (Escherichia coli) was over 16 µg/mL and the MIC (Enterococcus faecalis [2]) was over 16 µg/mL. It also gave an MIC (Staphylococcus aureus [3]) of 16 µg/mL (≈ 42.1 µM) and an MIC (Staphylococcus aureus [4]) of over 16 µg/mL.

In the case of `O=C(CCl)NC[C@H]1CN(c2ccc(-c3nnc4ncccn34)cc2)C(=O)O1`, the MIC [1] is reported as 4 µg/mL (≈ 10.3 µM), the MIC (Escherichia coli) is reported as over 16 µg/mL and the MIC (Enterococcus faecalis [2]) is reported as 16 µg/mL (≈ 41.4 µM). For the same molecule, the MIC (Staphylococcus aureus [3]) was 4 µg/mL (≈ 10.3 µM) and the MIC (Staphylococcus aureus [4]) was 4 µg/mL (≈ 10.3 µM).

`O=C(NC[C@H]1CN(c2ccc(-c3nnc4ncccn34)cc2)C(=O)O1)C(Cl)Cl` showed an MIC [1] of 4 µg/mL (≈ 9.5 µM), an MIC (Escherichia coli) of over 16 µg/mL and an MIC (Enterococcus faecalis [2]) of 8 µg/mL (≈ 19 µM). It also gave an MIC (Staphylococcus aureus [3]) of 8 µg/mL (≈ 19 µM) and an MIC (Staphylococcus aureus [4]) of 4 µg/mL (≈ 9.5 µM).

Molecule `O=C(NC[C@H]1CN(c2ccc(-c3nnc4ncccn34)cc2)C(=O)O1)C1CC1` has an MIC [1] of 8 µg/mL (≈ 21.1 µM), an MIC (Escherichia coli) of over 16 µg/mL and an MIC (Enterococcus faecalis [2]) of 16 µg/mL (≈ 42.3 µM). The MIC (Staphylococcus aureus [3]) was 8 µg/mL (≈ 21.1 µM) and the MIC (Staphylococcus aureus [4]) was 16 µg/mL (≈ 42.3 µM).

`O=C(NC[C@H]1CN(c2ccc(-c3nnc4ncccn34)cc2)C(=O)O1)C1CCC1` was tested, and the MIC [1] was 16 µg/mL (≈ 40.8 µM), the MIC (Escherichia coli) was over 16 µg/mL and the MIC (Enterococcus faecalis [2]) was over 16 µg/mL. It also gave an MIC (Staphylococcus aureus [3]) of 16 µg/mL (≈ 40.8 µM) and an MIC (Staphylococcus aureus [4]) of over 16 µg/mL.

Molecule `O=C(NC[C@H]1CN(c2ccc(-c3nnc4ncccn34)cc2)C(=O)O1)c1ccccc1` has an MIC [1] of over 16 µg/mL, an MIC (Escherichia coli) of over 16 µg/mL and an MIC (Enterococcus faecalis [2]) of over 16 µg/mL. It also gave an MIC (Staphylococcus aureus [3]) of over 16 µg/mL and an MIC (Staphylococcus aureus [4]) of over 16 µg/mL.

Work on `CC(=S)NC[C@H]1CN(c2ccc(-c3nnc4ncccn34)cc2)C(=O)O1` yielded an MIC [1] of 0.5 µg/mL (≈ 1.36 µM), an MIC (Escherichia coli) of over 16 µg/mL and a Ratio (Enterococcus faecalis [5]) of 2. For the same molecule, the Ratio (Staphylococcus aureus [6]) was 2, the Ratio [7] was 2 and the inhibition at 10 µM (CYP1A2) was 0%. It also gave an inhibition at 10 µM (CYP2C9) of 15%, an inhibition at 10 µM (CYP2C19) of 30% and an inhibition at 10 µM (CYP2D6) of 13%. It also gave an inhibition at 10 µM (CYP3A4) of 28%, a Stability (Liver) of 0.3 mL/min/g and an MIC (Enterococcus faecalis [2]) of 1 µg/mL (≈ 2.71 µM). It also gave an MIC (Staphylococcus aureus [3]) of 0.5 µg/mL (≈ 1.36 µM) and an MIC (Staphylococcus aureus [4]) of 1 µg/mL (≈ 2.71 µM).

`CCC(=S)NC[C@H]1CN(c2ccc(-c3nnc4ncccn34)cc2)C(=O)O1` was tested, and the MIC [1] was 2 µg/mL (≈ 5.23 µM), the MIC (Escherichia coli) was over 16 µg/mL and the MIC (Enterococcus faecalis [2]) was 4 µg/mL (≈ 10.5 µM). For the same molecule, the MIC (Staphylococcus aureus [3]) was 2 µg/mL (≈ 5.23 µM) and the MIC (Staphylococcus aureus [4]) was 4 µg/mL (≈ 10.5 µM).

In the case of `COC(=O)NC[C@H]1CN(c2ccc(-c3nnc4ncccn34)cc2)C(=O)O1`, the MIC [1] is reported as 16 µg/mL (≈ 43.4 µM), the MIC (Escherichia coli) is reported as over 16 µg/mL and the MIC (Enterococcus faecalis [2]) is reported as over 16 µg/mL. The MIC (Staphylococcus aureus [3]) was 16 µg/mL (≈ 43.4 µM) and the MIC (Staphylococcus aureus [4]) was 16 µg/mL (≈ 43.4 µM).

`CCOC(=O)NC[C@H]1CN(c2ccc(-c3nnc4ncccn34)cc2)C(=O)O1` gave an MIC [1] of over 16 µg/mL, an MIC (Escherichia coli) of over 16 µg/mL and an MIC (Enterococcus faecalis [2]) of over 16 µg/mL. The MIC (Staphylococcus aureus [3]) was 16 µg/mL (≈ 41.8 µM) and the MIC (Staphylococcus aureus [4]) was 16 µg/mL (≈ 41.8 µM).

`O=C(NC[C@H]1CN(c2ccc(-c3nnc4ncccn34)cc2)C(=O)O1)Oc1ccccc1` was tested, and the MIC [1] was over 16 µg/mL, the MIC (Escherichia coli) was over 16 µg/mL and the MIC (Enterococcus faecalis [2]) was over 16 µg/mL. For the same molecule, the MIC (Staphylococcus aureus [3]) was over 16 µg/mL and the MIC (Staphylococcus aureus [4]) was over 16 µg/mL.

`CC(C)NC(=O)NC[C@H]1CN(c2ccc(-c3nnc4ncccn34)cc2)C(=O)O1` gave an MIC [1] of over 16 µg/mL, an MIC (Escherichia coli) of over 16 µg/mL and an MIC (Enterococcus faecalis [2]) of over 16 µg/mL. It also gave an MIC (Staphylococcus aureus [3]) of over 16 µg/mL and an MIC (Staphylococcus aureus [4]) of over 16 µg/mL.

`CC(C)(C)NC(=O)NC[C@H]1CN(c2ccc(-c3nnc4ncccn34)cc2)C(=O)O1` was tested, and the MIC [1] was over 16 µg/mL, the MIC (Escherichia coli) was over 16 µg/mL and the MIC (Enterococcus faecalis [2]) was over 16 µg/mL. The MIC (Staphylococcus aureus [3]) was over 16 µg/mL and the MIC (Staphylococcus aureus [4]) was over 16 µg/mL.

`CCCCNC(=O)NC[C@H]1CN(c2ccc(-c3nnc4ncccn34)cc2)C(=O)O1` showed an MIC [1] of over 16 µg/mL, an MIC (Escherichia coli) of over 16 µg/mL and an MIC (Enterococcus faecalis [2]) of over 16 µg/mL. It also gave an MIC (Staphylococcus aureus [3]) of over 16 µg/mL and an MIC (Staphylococcus aureus [4]) of over 16 µg/mL.

Molecule `CC(C)NC(=S)NC[C@H]1CN(c2ccc(-c3nnc4ncccn34)cc2)C(=O)O1` has an MIC [1] of 16 µg/mL (≈ 38.9 µM), an MIC (Escherichia coli) of over 16 µg/mL and an MIC (Enterococcus faecalis [2]) of over 16 µg/mL. The MIC (Staphylococcus aureus [3]) was 16 µg/mL (≈ 38.9 µM) and the MIC (Staphylococcus aureus [4]) was 16 µg/mL (≈ 38.9 µM).

Molecule `CCCCNC(=S)NC[C@H]1CN(c2ccc(-c3nnc4ncccn34)cc2)C(=O)O1` has an MIC [1] of 8 µg/mL (≈ 18.8 µM), an MIC (Escherichia coli) of over 16 µg/mL and an MIC (Enterococcus faecalis [2]) of 16 µg/mL (≈ 37.6 µM). It also gave an MIC (Staphylococcus aureus [3]) of 8 µg/mL (≈ 18.8 µM) and an MIC (Staphylococcus aureus [4]) of 16 µg/mL (≈ 37.6 µM).

Work on `COCCNC(=S)NC[C@H]1CN(c2ccc(-c3nnc4ncccn34)cc2)C(=O)O1` yielded an MIC [1] of 8 µg/mL (≈ 18.7 µM), an MIC (Escherichia coli) of over 16 µg/mL and an MIC (Enterococcus faecalis [2]) of over 16 µg/mL. For the same molecule, the MIC (Staphylococcus aureus [3]) was 16 µg/mL (≈ 37.4 µM) and the MIC (Staphylococcus aureus [4]) was over 16 µg/mL.

`CC(=O)NC[C@H]1CN(c2ccc(N3CCOCC3)c(F)c2)C(=O)O1` [LINEZOLID] was tested, and the MIC [1] was 1 µg/mL (≈ 2.96 µM) and the MIC (Escherichia coli) was over 16 µg/mL.
